Compound activity as filed in PubChem.
SR-BI DiI-HDL act: enhances SR-BI lipid uptake from DiI-HDL; CHO ldlA[mSR-BI] cells, DiI-HDL uptake fluorescence, 3 h; 100 = double the neutral-control signal; activation, % at 12.5 µM; hit rate 0.096% among 320,000;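 active = mean replicate activation of at least 60% and every replicate at or above 60%; inconclusive = mean or all-replicate condition met, but not both; inactive = mean below 60% and not all replicates reaching 60%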;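 note: 0% = median plate neutral-control signal and 100% = twice that signal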
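System: CHO ldlA[mSR-BI] cells / Medium: HEPES-buffered (25 mM, pH 7.4) F12 plus 0.5% BSA / Probe or stimulus: labelled HDL, 10 µg/mL / Doses: single compound concentration, delivered by pin transfer / Schedule: 3 h, 37 °C / Measured by: DiI fluorescence, bottom read / Measure: cell-associated DiI fluorescence as measure of HDL uptake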
Vif imaging: blocks HIV Vif function; hit rate 0.35% among 340,000; HEK293T cells, Vif self-association by quenched fluorescence, imaging, 24 h; AID 602346; inhibition, % at 7.49 µM; in the data active = inhibition above about 50%, passing the limit was not always enough; inconclusive = no clear call, values can overlap the other calls; inactive = below about 31%
Bfl-1 A1 inh: inhibitors of the anti-apoptotic protein A1, read as caspase activation; AID 2462; hit rate 0.066% among 330,000; MEF A1-2A-BIM cells, Caspase-Glo 3/7 luminescence, 3 h; percent of clofoctol response, vehicle zero; caspase activation, % (no concentration beside the values);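 active = over half of replicate activation scores above 10%, or exactly half above 10 with the replicate mean above 10; inconclusive = replicate mean below 10 yet half the replicates above 10; inactive = over half of replicates below 10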
SR-BI HDL uptake: blocks mouse SR-BI lipid uptake from DiI-HDL; Q61009; ldlA[mSR-BI] CHO cells, DiI-HDL uptake fluorescence, 3 h; inhibition, % at 12.5 µM; hit rate 0.96% among 320,000;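 active = mean replicate inhibition of at least 70% and a set share of replicates each scoring 70 or more; inconclusive = meets just one of the two criteria; inactive = fails both criteria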;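 note: 0% = median of neutral control wells and 100% = median of positive control wells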
Target sequence (Q61009 whole entry, looked up): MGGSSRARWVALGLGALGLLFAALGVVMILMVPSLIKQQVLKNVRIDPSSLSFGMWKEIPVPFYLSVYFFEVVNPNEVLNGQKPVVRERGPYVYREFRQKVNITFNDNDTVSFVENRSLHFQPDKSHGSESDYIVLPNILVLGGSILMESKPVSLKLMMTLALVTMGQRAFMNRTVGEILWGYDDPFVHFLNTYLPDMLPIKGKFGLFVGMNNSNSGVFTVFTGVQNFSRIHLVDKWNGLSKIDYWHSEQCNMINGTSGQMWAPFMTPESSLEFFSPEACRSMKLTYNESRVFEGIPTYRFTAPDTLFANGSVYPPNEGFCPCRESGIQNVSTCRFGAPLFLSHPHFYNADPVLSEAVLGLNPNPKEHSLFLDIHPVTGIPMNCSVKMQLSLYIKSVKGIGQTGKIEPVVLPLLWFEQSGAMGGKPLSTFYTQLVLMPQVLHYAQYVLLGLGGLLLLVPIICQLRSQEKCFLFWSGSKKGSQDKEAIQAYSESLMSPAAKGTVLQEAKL
H9c2 TAG inh: triacylglycerol accumulation inhibition; hit rate 0.66% among 230,000; inhibition, % at 12.5 µM; H9c2 cells, Nile Red lipid (TAG) fluorescence; cells loaded with 200 µM oleic acid;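 active = pattern-corrected inhibition of lipid staining of at least 50% with the nuclear-stain viability signal not falling by more than 50%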;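 note: 0% = DMSO wells and 100% = triacsin C control wells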
TAG conf: confirmation of triacylglycerol accumulation inhibitors; shares compounds with H9c2 TAG inh; H9c2 lipid accumulation, Nile Red fluorescence; cells loaded with 200 µM oleic acid; inhibition, % at 12.5 µM; hit rate 71% among 990;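 active = mean inhibition across replicates of 40% or more; inactive = mean inhibition below 40%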;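 note: plate controls were DMSO only wells for no effect and Triacsin C treated wells for full effect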
Starred values were filed as active, the others as inactive. In the library only some 1.6% were active in any assay of this set; here they are far more common.

What do the screens show for `COc1cc2c(cc1[N+](=O)[O-])-c1ccc([N+](=O)[O-])cc1C2=NNC(N)=S`?
Vif imaging: -3.5; H9c2 TAG inh: 52.4*; TAG conf: 41.9*

Results for Cc1ccccc1OCCNc1cc(N2CC(C)NC(C)C2)ccc1[N+](=O)[O-] (configuration not stated) ?
SR-BI DiI-HDL act: 33.2; Vif imaging: 15.1; SR-BI HDL uptake: -33.2; H9c2 TAG inh: 56.2*; TAG conf: 62.1*

What do the screens show for `COC(=O)N/N=C/c1cc(N=Nc2ccccc2)ccc1O`?
SR-BI DiI-HDL act: -14.9; Vif imaging: -6.9; Bfl-1 A1 inh: -1.7; SR-BI HDL uptake: 14.9; H9c2 TAG inh: 11.2

How did O=C(Cc1ccc(F)cc1)Nc1nnc(-c2ccc(F)cc2)o1 do in these assays?
SR-BI DiI-HDL act: -2.6; Vif imaging: 6.0; Bfl-1 A1 inh: 1.3; SR-BI HDL uptake: 2.6

What do the screens show for `COc1cccc(/C=N/Nc2nc3ccccc3[nH]2)c1OC`?
SR-BI DiI-HDL act: -7.6; Vif imaging: 1.5; Bfl-1 A1 inh: -1.2; SR-BI HDL uptake: 7.6; H9c2 TAG inh: 2.9

What do the screens show for `COc1ccc(-c2cnc3c(NC=O)cc(-c4cccc(NS(C)(=O)=O)c4)cn23)cc1OC`?
H9c2 TAG inh: 64.8*; TAG conf: 58.4*

Results for Cc1ccc(Nc2nc(N3CCOCC3)nc(N3CCOCC3)n2)cc1C ?
SR-BI DiI-HDL act: -13.6; Vif imaging: -0.8; Bfl-1 A1 inh: 2.0; SR-BI HDL uptake: 13.6

Results for CC1CCCC(C)N1C(=O)COC(=O)COc1ccc(C#N)cc1 (configuration not stated) ?
Vif imaging: 17.8; Bfl-1 A1 inh: 0.5; SR-BI HDL uptake: 30.8; H9c2 TAG inh: 2.0

What do the screens show for `COc1ccc(C(=O)Nc2sc3c(c2C(=O)NCc2ccco2)CCCC3)cc1OC`?
Bfl-1 A1 inh: -1.5; H9c2 TAG inh: 65.6*; TAG conf: 51.8*

What do the screens show for `O=C(COc1ccccc1-c1ccccc1)N/N=C/c1cccc2ccccc12`?
SR-BI DiI-HDL act: -16.2; Bfl-1 A1 inh: 0.7; SR-BI HDL uptake: 16.2; H9c2 TAG inh: 63.2*; TAG conf: 36.0

Results for O=C(CN1C(=O)NC2(CCCCCCC2)C1=O)Nc1cccc(Br)c1 ?
SR-BI DiI-HDL act: 16.6; Vif imaging: 9.5; Bfl-1 A1 inh: 0.1; SR-BI HDL uptake: -16.6; H9c2 TAG inh: -3.2

What do the screens show for `NC(=O)N/N=C/c1c(Sc2nnnn2-c2ccccc2)nc2ccccn2c1=O`?
Vif imaging: -1.4; Bfl-1 A1 inh: 1.3; H9c2 TAG inh: 52.4*; TAG conf: 63.9*

What do the screens show for `CCCCC(CCC(=O)O)(C(=O)OCC)c1csc(Nc2ccccc2)n1` (configuration not stated)?
SR-BI DiI-HDL act: 13.1; Vif imaging: 15.5; Bfl-1 A1 inh: -0.8; SR-BI HDL uptake: -13.1; H9c2 TAG inh: 5.4

How did Cc1cccc(NC(=O)c2ccc([N+](=O)[O-])o2)c1C do in these assays?
SR-BI DiI-HDL act: -5.6; Vif imaging: 3.6; Bfl-1 A1 inh: 0.5; SR-BI HDL uptake: 5.6; H9c2 TAG inh: 71.0*; TAG conf: 61.7*

How did COc1cc(C(=O)NCC(c2ccco2)N2CCCC2)ccc1OCc1ccc(Cl)cc1Cl (configuration not stated) do in these assays?
SR-BI DiI-HDL act: -66.5; Vif imaging: -1.6; SR-BI HDL uptake: 66.5; H9c2 TAG inh: 15.8

What do the screens show for `O=C(Nc1cccc(-c2csc(Nc3cccc(C(F)(F)F)c3)n2)c1)c1cc([N+](=O)[O-])cc(C(F)(F)F)c1`?
SR-BI DiI-HDL act: -106.6; Vif imaging: -3.0; Bfl-1 A1 inh: 0.1; SR-BI HDL uptake: 106.6*; H9c2 TAG inh: 58.1*; TAG conf: 56.0*

Results for COc1ccc(C(=O)COC(=O)c2cc([N+](=O)[O-])ccc2N2CCOCC2)c(OC)c1 ?
SR-BI DiI-HDL act: -70.5; Vif imaging: 17.3; Bfl-1 A1 inh: -0.2; SR-BI HDL uptake: inconclusive; H9c2 TAG inh: 14.1

What do the screens show for `COc1ccc(C(=O)Nc2ccc(N3CCCC3)cc2)cc1`?
SR-BI DiI-HDL act: -52.7; Vif imaging: 22.6; Bfl-1 A1 inh: 0.5; SR-BI HDL uptake: 52.7; H9c2 TAG inh: 11.7

What do the screens show for `COCCN1C(=O)c2ccccc2C(C(=O)Nc2ccc3c(c2)OCCO3)C1c1ccc(F)cc1` (configuration not stated)?
SR-BI DiI-HDL act: -7.9; Vif imaging: 4.2; Bfl-1 A1 inh: 0.1; SR-BI HDL uptake: 7.9; H9c2 TAG inh: 57.2*; TAG conf: 28.4

Results for O=C(Cc1csc(-c2ccccc2)n1)NCc1ccc(F)cc1 ?
SR-BI DiI-HDL act: 9.2; Vif imaging: 5.2; Bfl-1 A1 inh: 0.4; SR-BI HDL uptake: -9.2
